From ChEMBL document CHEMBL5143722, “Antimicrobial Peptides against Multidrug-Resistant Pseudomonas aeruginosa Biofilm from Cystic Fibrosis Patients” (J Med Chem, 2022)
Calls of active or inactive are those of the source. No cut-off for these calls is given here.

Tests used:
[1] = system: Pseudomonas aeruginosa; test: Antibiofilm activity against Pseudomonas aeruginosa clinical isolate 24 in basal medium 2 at 12.5 to 100 uM incubated for 24 hrs by resazurin staining based microtiter plate method; assay type: functional, organism-based; conditions: dose 12.5-100 µM
[2] = system: Pseudomonas aeruginosa; test: Antibiofilm activity against Pseudomonas aeruginosa clinical isolate 25 assessed as inhibition of biofilm formation at sub-inhibitory concentration incubated for 24 hrs by crystal violet staining based microtiter plate method; assay type: functional, organism-based
Summary of the method: (§1)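 Washed overnight cultures in BM2 medium at 1 × 10^6 CFU/mL with 2-fold serial peptide dilutions in a U-bottom 96-well plate. Incubated 24 h at 37 °C without agitation. Unattached cells washed off, then 0.1% crystal violet stain read at 590 nm. No-bacteria blanks. Biomass expressed as % of untreated biofilm. At least three biological repeats.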

[3] = system: Pseudomonas aeruginosa; test: Antibiofilm activity against Pseudomonas aeruginosa clinical isolate 71 assessed as inhibition of biofilm formation at sub-inhibitory concentration incubated for 24 hrs by crystal violet staining based microtiter plate method; assay type: functional, organism-based; summary of the method: as §1
[4] = system: Pseudomonas aeruginosa; test: Induction of biofilm degradation of Pseudomonas aeruginosa clinical isolate 238 at 50 uM incubated for 1 hr by crystal violet staining analysis relative to control; assay type: functional
Summary of the method: (§2)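 Bacteria at 1 × 10^6 CFU/mL in BM2 grown static at 37 °C for 24 h to form biofilm. Wells rinsed of unattached cells, then exposed for 1 h to serial peptide dilutions (1.56–50 μM). Washed, stained with 0.1% crystal violet, A590 read. Biomass given as % of untreated biofilm; no-bacteria wells as blanks. At least three biological repeats.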

[5] = system: Pseudomonas aeruginosa; test: Induction of biofilm degradation of Pseudomonas aeruginosa clinical isolate 29 at 50 uM incubated for 1 hr by crystal violet staining analysis relative to control; assay type: functional; summary of the method: as §2
[6] = system: Pseudomonas aeruginosa; test: Induction of biofilm degradation of Pseudomonas aeruginosa PAO1 at 50 uM incubated for 1 hr by crystal violet staining analysis relative to control; assay type: functional; summary of the method: as §2
[7] = system: Pseudomonas aeruginosa; test: Induction of biofilm degradation of Pseudomonas aeruginosa clinical isolate 40 at 50 uM incubated for 1 hr by crystal violet staining analysis relative to control; assay type: functional; summary of the method: as §2
[8] = system: Pseudomonas aeruginosa; test: Induction of biofilm degradation of Pseudomonas aeruginosa clinical isolate 59 at <12.5 uM incubated for 1 hr by crystal violet staining analysis; assay type: functional; summary of the method: as §2
[9] = system: Pseudomonas aeruginosa; test: Antibiofilm activity against Pseudomonas aeruginosa clinical isolate 46 assessed as inhibition of biofilm formation at sub-inhibitory concentration incubated for 24 hrs by crystal violet staining based microtiter plate method; assay type: functional, organism-based; summary of the method: as §1
[10] = system: Pseudomonas aeruginosa; test: Inhibition of biofilm formation of Pseudomonas aeruginosa clinical isolate 24 derived from cystic fibrosis patient sputum at 0.78 to 25 uM by crystal violet based staining analysis; assay type: functional, organism-based; conditions: dose 0.78-25 µM
Summary of the method: (§3)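 CF patient sputum diluted 10-fold with BM2, bacteria added with serial peptide dilutions starting from the highest MIC per isolate. Inoculum suspension 1 × 10^6 CFU/mL. Incubated 24 h at 37 °C without agitation. Unattached cells washed away, then 0.1% crystal violet staining and A590. Biomass given as % of untreated, with no-bacteria blanks.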

[11] = system: Pseudomonas aeruginosa; test: Induction of biofilm degradation of Pseudomonas aeruginosa clinical isolate 72 at 50 uM incubated for 1 hr by crystal violet staining analysis relative to control; assay type: functional; summary of the method: as §2
[12] = system: Pseudomonas aeruginosa; test: Antibiofilm activity against Pseudomonas aeruginosa PAO1 in basal medium 2 at 12.5 to 100 uM incubated for 24 hrs by resazurin staining based microtiter plate method; assay type: functional, organism-based; conditions: dose 12.5-100 µM
[13] = system: Pseudomonas aeruginosa; test: Antibiofilm activity against Pseudomonas aeruginosa clinical isolate 24 assessed as inhibition of biofilm formation at sub-inhibitory concentration incubated for 24 hrs by crystal violet staining based microtiter plate method; assay type: functional, organism-based; summary of the method: as §1
[14] = system: Pseudomonas aeruginosa; test: Antibiofilm activity against Pseudomonas aeruginosa clinical isolate 629 assessed as inhibition of biofilm formation at sub-inhibitory concentration incubated for 24 hrs by crystal violet staining based microtiter plate method; assay type: functional, organism-based; summary of the method: as §1
[15] = system: Pseudomonas aeruginosa; test: Induction of biofilm degradation of Pseudomonas aeruginosa clinical isolate 71 at 50 uM incubated for 1 hr by crystal violet staining analysis relative to control; assay type: functional; summary of the method: as §2
[16] = system: Pseudomonas aeruginosa; test: Inhibition of biofilm formation of Pseudomonas aeruginosa clinical isolate 24 derived from cystic fibrosis patient sputum at 0.09 to 3.12 uM by crystal violet based staining analysis; assay type: functional, organism-based; conditions: dose 0.09-3.12 µM; summary of the method: as §3
[17] = system: Pseudomonas aeruginosa; test: Induction of biofilm degradation of Pseudomonas aeruginosa clinical isolate 59 at 50 uM incubated for 1 hr by crystal violet staining analysis relative to control; assay type: functional
Summary of the method: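 Inoculum of 1 × 10^6 CFU/mL was grown 24 h at 37 °C without agitation to form biofilm. Wells were rinsed of unattached bacteria and exposed for 1 h to serial peptide dilutions (1.56–50 μM). They were then washed, stained with 0.1% crystal violet, and read at 590 nm with no-bacteria blanks. Biomass is given as % of untreated biofilm.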

[18] = system: Pseudomonas aeruginosa; test: Inhibition of biofilm formation of Pseudomonas aeruginosa PAO1 in patient derived CF-sputum at 0.09 to 3.12 uM by crystal violet based staining analysis; assay type: functional, organism-based; conditions: dose 0.09-3.12 µM; summary of the method: as §3
[19] = system: Pseudomonas aeruginosa; test: Induction of biofilm degradation of Pseudomonas aeruginosa clinical isolate 24 at sub MIC concentration incubated for 1 hr by crystal violet staining analysis; assay type: functional; summary of the method: as §2
[20] = system: Pseudomonas aeruginosa; test: Induction of biofilm degradation of Pseudomonas aeruginosa clinical isolate 25 at 50 uM incubated for 1 hr by crystal violet staining analysis relative to control; assay type: functional; summary of the method: as §2
[21] = system: Pseudomonas aeruginosa; test: Induction of biofilm degradation of Pseudomonas aeruginosa clinical isolate 629 at 50 uM incubated for 1 hr by crystal violet staining analysis relative to control; assay type: functional; summary of the method: as §2
[22] = system: Pseudomonas aeruginosa; test: Induction of biofilm degradation of Pseudomonas aeruginosa clinical isolate 251 at 50 uM incubated for 1 hr by crystal violet staining analysis; assay type: functional; summary of the method: as §2
[23] = system: Pseudomonas aeruginosa; test: Induction of biofilm degradation of Pseudomonas aeruginosa clinical isolate 172 at 50 uM incubated for 1 hr by crystal violet staining analysis relative to control; assay type: functional; summary of the method: as §2
[24] = system: Pseudomonas aeruginosa; test: Induction of biofilm degradation of Pseudomonas aeruginosa clinical isolate 46 at 50 uM incubated for 1 hr by crystal violet staining analysis relative to control; assay type: functional; summary of the method: as §2
[25] = system: Pseudomonas aeruginosa; test: Induction of biofilm degradation of Pseudomonas aeruginosa clinical isolate 82 at 50 uM incubated for 1 hr by crystal violet staining analysis relative to control; assay type: functional; summary of the method: as §2
[26] = system: Pseudomonas aeruginosa; test: Inhibition of biofilm formation of Pseudomonas aeruginosa clinical isolate 82 derived from cystic fibrosis patient sputum at 0.09 to 3.12 uM by crystal violet based staining analysis; assay type: functional, organism-based; conditions: dose 0.09-3.12 µM; summary of the method: as §3
[27] = system: Pseudomonas aeruginosa; test: Induction of biofilm degradation of Pseudomonas aeruginosa clinical isolate 995 at 50 uM incubated for 1 hr by crystal violet staining analysis relative to control; assay type: functional; summary of the method: as §2
[28] = system: Pseudomonas aeruginosa; test: Antibiofilm activity against Pseudomonas aeruginosa clinical isolate 99 assessed as inhibition of biofilm formation at sub-inhibitory concentration incubated for 24 hrs by crystal violet staining based microtiter plate method; assay type: functional, organism-based; summary of the method: as §1
[29] = system: Pseudomonas aeruginosa; test: Induction of biofilm degradation of Pseudomonas aeruginosa clinical isolate 24 incubated for 1 hr by crystal violet staining analysis relative to control; assay type: functional; conditions: dose 50.0 µM; summary of the method: as §2
[30] = system: Pseudomonas aeruginosa; test: Induction of biofilm degradation of Pseudomonas aeruginosa clinical isolate 53 at 50 uM incubated for 1 hr by crystal violet staining analysis relative to control; assay type: functional; summary of the method: as §2
[31] = system: Pseudomonas aeruginosa PAO1; test: Induction of biofilm degradation of Pseudomonas aeruginosa PAO1 in cystic fibrosis patient sputum at 10 uM incubated for 48 hr by resazurin staining based confocal microscopy analysis
[32] = system: Pseudomonas aeruginosa; test: Antibiofilm activity against Pseudomonas aeruginosa clinical isolate 82 in basal medium 2 at 12.5 to 100 uM incubated for 24 hrs by resazurin staining based microtiter plate method; assay type: functional, organism-based; conditions: dose 12.5-100 µM
[33] = system: Pseudomonas aeruginosa; test: Induction of biofilm degradation of Pseudomonas aeruginosa clinical isolate 52 at 50 uM incubated for 1 hr by crystal violet staining analysis relative to control; assay type: functional; summary of the method: as §2
[34] = system: Pseudomonas aeruginosa; test: Induction of biofilm degradation of Pseudomonas aeruginosa clinical isolate 53 at sub MIC concentration incubated for 1 hr by crystal violet staining analysis; assay type: functional; summary of the method: as §2
[35] = system: Pseudomonas aeruginosa; test: Antibiofilm activity against Pseudomonas aeruginosa clinical isolate 53 assessed as inhibition of biofilm formation at sub-inhibitory concentration incubated for 24 hrs by crystal violet staining based microtiter plate method; assay type: functional, organism-based; summary of the method: as §1
[36] = system: Pseudomonas aeruginosa; test: Induction of biofilm degradation of Pseudomonas aeruginosa clinical isolate 40 at sub MIC concentration incubated for 1 hr by crystal violet staining analysis; assay type: functional; summary of the method: as §2
[37] = system: Pseudomonas aeruginosa; test: Induction of biofilm degradation of Pseudomonas aeruginosa clinical isolate 99 at 50 uM incubated for 1 hr by crystal violet staining analysis relative to control; assay type: functional; summary of the method: as §2
[38] = system: Pseudomonas aeruginosa; test: Antibiofilm activity against Pseudomonas aeruginosa clinical isolate 72 assessed as inhibition of biofilm formation at sub-inhibitory concentration incubated for 24 hrs by crystal violet staining based microtiter plate method; assay type: functional, organism-based; summary of the method: as §1
[39] = system: Pseudomonas aeruginosa; test: Antibiofilm activity against Pseudomonas aeruginosa clinical isolate 46 in basal medium 2 at 12.5 to 100 uM incubated for 24 hrs by resazurin staining based microtiter plate method; assay type: functional, organism-based; conditions: dose 12.5-100 µM

With `CC(C)C[C@H](NC(=O)[C@H](CC(C)C)NC(=O)[C@H](CC(C)C)NC(=O)[C@H](CC(C)C)NC(=O)[C@H](CCCCN)NC(=O)[C@H](CCCCN)NC(=O)[C@H](CCCCN)NC(=O)[C@H](CCCCN)NC(=O)[C@H](CCCCN)NC(=O)[C@H](CCCCN)NC(=O)[C@H](CC(C)C)NC(=O)[C@H](CC(C)C)NC(=O)[C@H](CC(C)C)NC(=O)[C@H](CC(C)C)NC(=O)[C@@H](N)CC(C)C)C(N)=O` the Activity [1] was “Active”, the inhibition [2] was “Active” and the inhibition [3] was “Active”. For the same molecule, the Activity [4] was 60%, the Activity [5] was 60% and the Activity [6] was 60%. For the same molecule, the Activity [7] was 60%, the Activity [8] was “Active” and the inhibition [9] was “Active”. The inhibition [10] was “Active”, the Activity [11] was 60% and the Activity [12] was “Active”. For the same molecule, the inhibition [13] was “Active”, the inhibition [14] was “Active” and the Activity [15] was 60%. The inhibition [16] was “Active”, the Activity [17] was 40% and the inhibition [18] was “Active”. The Activity [19] was “Active”, the Activity [20] was 60% and the Activity [21] was 60%. For the same molecule, the Activity [22] was 60%, the Activity [23] was 60% and the Activity [24] was 60%. The Activity [25] was 60%, the inhibition [26] was “Active” and the Activity [27] was 60%. The inhibition [28] was “Active”, the Activity [29] was 60% and the Activity [30] was 60%. The Activity [31] was “Active”, the Activity [32] was “Active” and the Activity [33] was 60%. For the same molecule, the Activity [34] was “Active”, the inhibition [35] was “Active” and the Activity [36] was “Active”. For the same molecule, the Activity [37] was 60%, the inhibition [38] was “Active” and the Activity [39] was “Active”.
